{"data": "Assay results from different studies", "target": "Serine/threonine-protein kinase PAK 1 (PAK1, Homo sapiens, UniProt Q13153)", "note": "Compare with care: the assays were run in different laboratories."}
{"Compound": "C[C@@H](c1ccc(-n2cnc3c(N)ncnc32)cc1)N1CCc2nn(C)c(Cc3ccccc3)c2C1=O", "test": "binding, competition with immobilised ligand", "setting": "0.1 µM", "remaining binding [%]": 97}
{"Compound": "CCN1CCN(Cc2ccc(C(=O)Nc3ccc(C)c(Oc4ccc5c(c4)CC(=O)N5)c3)cc2C(F)(F)F)CC1", "test": "binding, competition with immobilised ligand", "setting": "1 µM", "remaining binding [%]": 100}
{"Compound": "CN(C)c1nccc(-c2cnc3ncccn23)n1", "test": "binding", "setting": "1 µM", "remaining binding [%]": 91}
{"Compound": "O=C(Nc1c[nH]nc1C(=O)NC1CCNCC1)c1cc(F)cc(F)c1", "test": "binding, competition with immobilised ligand", "setting": "1 µM", "remaining binding [%]": 100}
{"Compound": "O=C(c1ccc(Nc2nccc(-c3cc4ccccc4s3)n2)cc1)N1CCC(N2CCCC2)CC1", "test": "binding, competition with immobilised ligand", "setting": "1 µM", "remaining binding [%]": 80}
{"Compound": "c1cnn2ncc(-c3ccnc(N4CCC45COC5)n3)c2c1", "test": "binding", "setting": "1 µM", "remaining binding [%]": 90}
{"Compound": "C[C@@H]1CN(c2ccc3ncc(-c4ccc5[nH]nc(C6CC6)c5c4)n3n2)C[C@H](C)O1", "test": "binding, competition with immobilised ligand", "setting": "0.5 µM", "remaining binding [%]": 98}
{"Compound": "CC1CCCN1c1nccc(-c2cnn3ncccc23)n1 (stereo not drawn)", "test": "binding", "setting": "1 µM", "remaining binding [%]": 100}
{"Compound": "CO[C@H]1CC[C@H](CNc2ccc(S(=O)(=O)NC(=O)c3ccc(N4CCN(CC5=C(c6ccc(Cl)cc6)CC(C)(C)CC5)CC4)cc3Oc3cnc4[nH]ccc4c3)cc2[N+](=O)[O-])CC1", "test": "cell-free assay, competition with immobilised ligand", "setting": "1 µM", "remaining binding [%]": 78}
{"Compound": "COc1ccnn2ncc(-c3ccnc(N(C)C)n3)c12", "test": "binding", "setting": "1 µM", "remaining binding [%]": 79}
{"Compound": "c1cncc(-c2cccc(Nc3nccc(NC4CCCCC4)n3)c2)c1", "test": "binding, competition with immobilised ligand", "setting": "10 µM", "remaining binding [%]": 85}
{"Compound": "COc1cnc(Nc2cccc(S(N)(=O)=O)c2)nc1N1CCN(c2ccccc2)C(=O)C1", "test": "binding, competition with immobilised ligand", "setting": "1 µM", "remaining binding [%]": 100}
{"Compound": "CO[C@@H](C)c1c(Nc2ccc([C@@H](N(C)C(=O)C3CCS(=O)(=O)CC3)C(F)(F)F)cc2)cnc2cc(Cl)nn12", "test": "cell-free assay, competition with immobilised ligand", "setting": "1 µM", "remaining binding [%]": 83}
{"Compound": "O=C(c1ccc(Nc2ncc(Cl)c(-c3ccc(Cl)s3)n2)cc1)N1CCC(N2CCCC2)CC1", "test": "binding, competition with immobilised ligand", "setting": "1 µM", "remaining binding [%]": 68}
{"Compound": "NS(=O)(=O)c1cc(NC(=O)Cc2ccccc2)ccc1Oc1cccc(Cl)c1", "test": "cell-free assay, competition with immobilised ligand", "setting": "1 µM", "remaining binding [%]": 88}
{"Compound": "O=C(c1ccc(Nc2ncc(Cl)c(-c3cc4ccccc4s3)n2)cc1)N1CCC(N2CCCC2)CC1", "test": "binding, competition with immobilised ligand", "setting": "1 µM", "remaining binding [%]": 85}
{"Compound": "CN(C)c1ncnc(-c2ccc3nc(Nc4cc(CN5CCN(C(=O)CC(F)(F)F)CC5)ccn4)[nH]c3c2)c1Cl", "test": "cell-free assay, competition with immobilised ligand", "setting": "1 µM", "remaining binding [%]": 100}
{"Compound": "CN(C)c1ncc(F)c(-c2cnn3ncccc23)n1", "test": "binding", "setting": "1 µM", "remaining binding [%]": 87}
{"Compound": "O=C(Nc1cccnn1)N1CCC(=Cc2cccc(Oc3ccc(C(F)(F)F)cn3)c2)CC1", "test": "cell-free assay, competition with immobilised ligand", "setting": "1 µM", "remaining binding [%]": 72}
{"Compound": "CNC(=O)[C@@H]1CC[C@@H](n2c(-c3ccc4cnccc4c3)nc3ccc(C(=O)NCc4cccc(C(N)=O)c4)cc32)C1", "test": "binding, competition with immobilised ligand", "setting": "1 µM", "remaining binding [%]": 100}
{"Compound": "CS(=O)(=O)c1cc(C2(NC(=O)c3cncc4c3cnn4-c3ccc(F)cc3)CC2)ccn1", "test": "cell-free assay, competition with immobilised ligand", "setting": "1 µM", "remaining binding [%]": 100}
{"Compound": "F[C@@H]1CCN(c2nccc(-c3cnn4ncccc34)n2)C1", "test": "binding", "setting": "1 µM", "remaining binding [%]": 100}
{"Compound": "Cc1nc(C2CCN(C(=O)c3ccc(OC(F)(F)F)cc3N)CC2)c2ncc(N3CCN(C)CC3)cc2n1", "test": "cell-free assay, competition with immobilised ligand", "setting": "1 µM", "remaining binding [%]": 100}
{"Compound": "N[C@@H]1CCN(c2nccc(-c3cnn4ncccc34)n2)C1", "test": "binding", "setting": "1 µM", "remaining binding [%]": 100}
